Measured values: ChEMBL document CHEMBL2434864, “Synthesis and biological evaluation of phenyl substituted polyoxygenated xanthone derivatives as anti-hepatoma agents” (Eur J Med Chem, 2013)

Experiments:
[1] = Cytotoxicity against human QGY7703 cells after 48 hrs by CCK-8 assay; format: functional, cell-based; conditions: QGY-7703, 48 h
In short: (§1)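 Cells grown at 37 °C, 5% CO2 in medium with 10% FBS and penicillin/streptomycin: HepG-2 in MEM; QGY-7703, SMMC-7721 and QSG-7701 in 1640 medium. Seeded at 2×10^5 cells/well for 24 h, then exposed to varying compound concentrations or 1% DMSO vehicle for 48 h. CCK-8 added for 3 h more, absorbance read at 450 nm.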

[2] = Growth inhibition of human QGY7703 cells at 10 uM after 48 hrs by CCK-8 assay relative to control; format: functional; conditions: QGY-7703, 48 h, read-out: GI
In short: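 QGY-7703 cells were kept in 1640 medium with 10% FBS and penicillin/streptomycin at 37 °C, 5% CO2, then seeded at 2×10^5 cells/well for 24 h. They were treated once at 10 μM for 48 h, followed by CCK-8 for 3 h and A450. Values are percentage inhibition relative to untreated control cells.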

SMMC-7721 = assay: Cytotoxicity against human SMMC7721 cells after 48 hrs by CCK-8 assay; format: functional, cell-based; conditions: SMMC-7721, 48 h; in short: as §1
[3] = Cytotoxicity against human QSG7701 cells after 48 hrs by CCK-8 assay; format: cell-based; conditions: QSG7701, 48 h; in short: as §1
HepG2 = assay: Cytotoxicity against human HepG2 cells after 48 hrs by CCK-8 assay; format: functional, cell-based; conditions: HepG2, 48 h; in short: as §1
QGY-7703 [4] = assay: Induction of apoptosis in human QGY7703 cells assessed as early apoptotic cells at 7.5 uM after 48 hrs by Annexin V-FITC/propidium iodide staining-based flow cytometric analysis (reference value: 2.63%); format: functional
In short: (§2)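 QGY-7703 cells were seeded at 5×10^5 cells/mL for 24 h, then given 3.75, 7.5, 15 or 30 μM, or DMSO control, for 48 h. Floating and trypsinized adherent cells were pooled, washed twice in cold PBS and resuspended in binding buffer. They were stained with annexin V-FITC/PI for 15 min at room temperature in the dark and analysed by flow cytometry. Mean ± SD of three independent experiments.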

QGY-7703 [5] = assay: Induction of apoptosis in human QGY7703 cells assessed as late apoptotic cells at 7.5 uM after 48 hrs by Annexin V-FITC/propidium iodide staining-based flow cytometric analysis (reference value: 4.25%); format: functional; in short: as §2
QGY-7703 [6] = assay: Induction of apoptosis in human QGY7703 cells assessed as late apoptotic cells at 30 uM after 48 hrs by Annexin V-FITC/propidium iodide staining-based flow cytometric analysis (reference value: 4.25%); format: functional; in short: as §2
QGY-7703 [7] = assay: Induction of apoptosis in human QGY7703 cells assessed as late apoptotic cells at 15 uM after 48 hrs by Annexin V-FITC/propidium iodide staining-based flow cytometric analysis (reference value: 4.25%); format: functional; in short: as §2
QGY-7703 [8] = assay: Induction of apoptosis in human QGY7703 cells assessed as late apoptotic cells at 3.75 uM after 48 hrs by Annexin V-FITC/propidium iodide staining-based flow cytometric analysis (reference value: 4.25%); format: functional; in short: as §2
QGY-7703 [9] = assay: Induction of apoptosis in human QGY7703 cells assessed as early apoptotic cells at 30 uM after 48 hrs by Annexin V-FITC/propidium iodide staining-based flow cytometric analysis (reference value: 2.63%); format: functional; in short: as §2
QGY-7703 [10] = assay: Induction of apoptosis in human QGY7703 cells assessed as early apoptotic cells at 3.75 uM after 48 hrs by Annexin V-FITC/propidium iodide staining-based flow cytometric analysis (reference value: 2.63%); format: functional; in short: as §2
QGY-7703 [11] = assay: Induction of apoptosis in human QGY7703 cells assessed as early apoptotic cells at 15 uM after 48 hrs by Annexin V-FITC/propidium iodide staining-based flow cytometric analysis (reference value: 2.63%); format: functional; in short: as §2

Row | Structure (SMILES) | IC50 [1] | inhibition of growth at 10 µM [2] | IC50 (SMMC-7721) | IC50 [3] | IC50 (HepG2) | further results
1 | COc1ccc2c(=O)c3c(OC)cc(OC)c(-c4ccc(C(C)(C)C)cc4)c3oc2c1OC | 33.1 µM | 56.3% | 18.2 µM | > 100 µM | 39.2 µM | 
2 | COc1cc(OC)cc(-c2c(OC)cc(OC)c3c(=O)c4ccc(OC)c(OC)c4oc23)c1 | 31.9 µM | 58% | 31.5 µM | 33.1 µM | 45 µM | 
3 | COc1ccc2c(=O)c3c(OC)cc(OC)c(-c4ccc(C(C)=O)cc4)c3oc2c1OC |  | 13.2% |  |  |  | 
4 | COc1ccc2c(=O)c3c(OC)cc(OC)c(-c4cc(C(F)(F)F)cc(C(F)(F)F)c4)c3oc2c1OC |  | 14.2% |  |  |  | 
5 | COc1ccc2c(=O)c3c(OC)cc(OC)c(-c4cccc(C#N)c4)c3oc2c1OC |  | -4.17% |  |  |  | 
6 | COc1ccc2c(=O)c3c(OC)cc(OC)c(-c4ccccc4)c3oc2c1OC | 6.27 µM | 66.5% | 7.5 µM | > 100 µM | 19.2 µM | Activity (QGY-7703 [4]): 8.63%; Activity (QGY-7703 [5]): 12.12%; Activity (QGY-7703 [6]): 23.27%; Activity (QGY-7703 [7]): 18.82%; Activity (QGY-7703 [8]): 4.6%; Activity (QGY-7703 [9]): 15.81%; Activity (QGY-7703 [10]): 2.61%; Activity (QGY-7703 [11]): 10.58%
7 | COc1ccc2c(=O)c3c(OC)cc(OC)c(-c4ccc(C)cc4)c3oc2c1OC | 14.1 µM | 68.1% | 3.15 µM | 66.3 µM | 24.6 µM | 
8 | COc1ccc2c(=O)c3c(OC)cc(OC)c(-c4ccc(C=O)cc4)c3oc2c1OC |  | 19.7% |  |  |  | 
9 | COc1ccc2c(=O)c3c(OC)cc(OC)c(-c4cccc(C)c4)c3oc2c1OC | 13.3 µM | 51.4% | 14.8 µM | > 100 µM | 5 µM | 
10 | COc1ccc2c(=O)c3c(OC)cc(OC)c(-c4ccc(C(C)C)cc4)c3oc2c1OC | 26.1 µM | 52.7% | 20.1 µM | > 100 µM | 32.5 µM | 
11 | COc1ccc2c(=O)c3c(OC)cc(OC)c(-c4cccc(F)c4)c3oc2c1OC |  | 35.2% |  |  |  | 
12 | O=c1[nH]cc(F)c(=O)[nH]1 [FLUOROURACIL] | 15.7 µM |  | 14.6 µM | 0.6 µM | 12.5 µM | 
13 | COc1ccc2c(=O)c3c(OC)cc(OC)c(-c4ccc(F)c(F)c4)c3oc2c1OC |  | 5.85% |  |  |  | 
14 | COc1ccc2c(=O)c3c(OC)cc(OC)c(-c4cc(F)cc(F)c4)c3oc2c1OC |  | 11.2% |  |  |  | 
15 | COC(=O)c1ccc(-c2c(OC)cc(OC)c3c(=O)c4ccc(OC)c(OC)c4oc23)cc1 |  | -5.48% |  |  |  | 
16 | COc1cccc(-c2c(OC)cc(OC)c3c(=O)c4ccc(OC)c(OC)c4oc23)c1 | 11.9 µM | 55.2% | 10.6 µM | 48.1 µM | 28.7 µM | 
17 | COc1cc(OC)c2c(=O)c3ccc(OC)c(OC)c3oc2c1 |  | 14.1% |  |  |  | 
18 | COc1ccc2c(=O)c3c(OC)cc(OC)c(-c4ccc(F)cc4)c3oc2c1OC |  | 13.9% |  |  |  | 
19 | COc1ccc2c(=O)c3c(OC)cc(OC)c(-c4ccc(OC(F)(F)F)cc4)c3oc2c1OC |  | 0.53% |  |  |  | 
20 | COc1ccc2c(=O)c3c(OC)cc(OC)c(-c4cc(C)ccc4C)c3oc2c1OC | 24.6 µM | 54.3% | 17 µM | 90.7 µM | 28.6 µM | 
21 | COc1ccc2c(=O)c3c(OC)cc(OC)c(-c4ccccc4F)c3oc2c1OC | 39.6 µM | 52.4% | 26.8 µM | 20.7 µM | 48.9 µM | 
22 | COc1ccc2c(=O)c3c(OC)cc(OC)c(-c4cccc(C=O)c4)c3oc2c1OC |  | 13% |  |  |  | 
23 | CCc1ccc(-c2c(OC)cc(OC)c3c(=O)c4ccc(OC)c(OC)c4oc23)cc1 | 22.6 µM | 77.1% | 16.4 µM | 69.2 µM | 28 µM | 
24 | COc1ccc2c(=O)c3c(OC)cc(OC)c(-c4ccc(C(F)(F)F)cc4)c3oc2c1OC |  | 5.23% |  |  |  | 
25 | COc1ccc2c(=O)c3c(OC)cc(OC)c(-c4cccc(C(F)(F)F)c4)c3oc2c1OC |  | 30% |  |  |  | 
26 | COc1ccc2c(=O)c3c(OC)cc(OC)c(-c4ccccc4OC(F)(F)F)c3oc2c1OC |  | 33% |  |  |  | 
27 | COc1ccc2c(=O)c3c(OC)cc(OC)c(-c4ccc(S(C)(=O)=O)cc4)c3oc2c1OC |  | 1.59% |  |  |  | 
28 | COc1ccc2c(=O)c3c(OC)cc(OC)c(-c4ccc(C#N)cc4)c3oc2c1OC |  | -1.84% |  |  |  | 
29 | COc1ccc2c(=O)c3c(OC)cc(OC)c(-c4cccnc4)c3oc2c1OC |  | 18% |  |  |  | 
30 | COc1ccc2c(=O)c3c(OC)cc(OC)c(-c4cc(F)ccc4F)c3oc2c1OC |  | 17.4% |  |  |  | 
